Experimental data from ChEMBL document CHEMBL3102840, “Synthesis and anti-proliferative activity of aromatic substituted 5-((1-benzyl-1H-indol-3-yl)methylene)-1,3-dimethylpyrimidine-2,4,6(1H,3H,5H)-trione analogs against human tumor cell lines” (2014).

Columns and labels:
Type in all cases: functional
[1] = system: A498; experiment: Cytotoxicity against human A498 cells after 48 hrs by SRB assay; settings: A498, 48 h
Method in brief: (§1)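 Five-dose run from the sixty-line panel, at 10−4, 10−5, 10−6, 10−7 and 10−8 M. SRB-stain OD is read just before compound addition, after 48 hrs of exposure, and in vehicle controls, giving percentage growth; negative growth indicates cytotoxicity. GI50 is the concentration giving 50% reduction in net protein increase versus control cells. LC50 is the concentration lethal to 50% of cells.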

[2] = system: IGROV-1; experiment: Cytotoxicity against human IGROV1 cells after 48 hrs by SRB assay; settings: IGROV-1, 48 h; method in brief: as §1
[3] = Cytotoxicity against human UACC257 cells after 48 hrs by SRB assay; settings: UACC-257, 48 h; method in brief: as §1
[4] = system: SK-MEL-2; experiment: Cytotoxicity against human SK-MEL-2 cells after 48 hrs by SRB assay; settings: SK-MEL-2, 48 h; method in brief: as §1
[5] = system: LOX IMVI; experiment: Cytotoxicity against human LOXIMVI cells after 48 hrs by SRB assay; method in brief: as §1
[6] = system: MDA-MB-468; experiment: Cytotoxicity against human MDA-MB-468 cells after 48 hrs by SRB assay; settings: MDA-MB-468, 48 h; method in brief: as §1
[7] = system: 786-0; experiment: Cytotoxicity against human 786-0 cells after 48 hrs by SRB assay; settings: 786-0, 48 h; method in brief: as §1
[8] = system: MDA-MB-468; experiment: Cytotoxicity against human MDA-MB-468 cells assessed as growth inhibition at 10 uM after 48 hrs by SRB assay; settings: MDA-MB-468, 48 h, read-out: GI
Method in brief: (§2)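 Single-dose screen at 10µM across the sixty-cell-line panel. Percentage growth is derived from SRB-stain OD taken just before compound exposure, after 48 hrs exposure, and in vehicle-treated controls. Negative values indicate cytotoxicity.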

[9] = system: MCF7; experiment: Cytotoxicity against human MCF7 cells after 48 hrs by SRB assay; settings: MCF7, 48 h; method in brief: as §1
[10] = system: MDA-MB-231; experiment: Cytotoxicity against human MDA-MB-231 cells after 48 hrs by SRB assay; settings: MDA-MB-231, 48 h; method in brief: as §1
[11] = system: SK-MEL-5; experiment: Cytotoxicity against human SK-MEL-5 cells after 48 hrs by SRB assay; settings: SK-MEL-5, 48 h; method in brief: as §1
[12] = system: TK-10; experiment: Cytotoxicity against human TK10 cells assessed as growth inhibition at 10 uM after 48 hrs by SRB assay; settings: TK-10, 48 h, read-out: GI; method in brief: as §2
[13] = system: NCI-H226; experiment: Cytotoxicity against human NCI-H226 cells after 48 hrs by SRB assay; settings: NCI-H226, 48 h; method in brief: as §1
[14] = system: SK-OV-3; experiment: Cytotoxicity against human SKOV3 cells after 48 hrs by SRB assay; settings: SK-OV-3, 48 h; method in brief: as §1
[15] = system: SR; experiment: Cytotoxicity against human SR cells after 48 hrs by SRB assay; method in brief: as §1
[16] = Cytotoxicity against human OVCAR5 cells after 48 hrs by SRB assay; settings: OVCAR-5, 48 h; method in brief: as §1
[17] = system: NCI-H226; experiment: Cytotoxicity against human NCI-H226 cells assessed as growth inhibition at 10 uM after 48 hrs by SRB assay; settings: NCI-H226, 48 h, read-out: GI; method in brief: as §2
[18] = Cytotoxicity against human OVCAR5 cells assessed as growth inhibition at 10 uM after 48 hrs by SRB assay; settings: OVCAR-5, 48 h, read-out: GI; method in brief: as §2
[19] = system: COLO 205; experiment: Cytotoxicity against human COLO205 cells after 48 hrs by SRB assay; settings: COLO 205, 48 h; method in brief: as §1
[20] = system: SW-620; experiment: Cytotoxicity against human SW620 cells after 48 hrs by SRB assay; settings: SW-620, 48 h; method in brief: as §1
[21] = system: T47D; experiment: Cytotoxicity against human T47D cells after 48 hrs by SRB assay; method in brief: as §1
[22] = system: SNB-19; experiment: Cytotoxicity against human SNB19 cells after 48 hrs by SRB assay; settings: SNB-19, 48 h; method in brief: as §1
[23] = system: BT-549; experiment: Cytotoxicity against human BT549 cells after 48 hrs by SRB assay; settings: BT-549, 48 h; method in brief: as §1
[24] = system: SF-295; experiment: Cytotoxicity against human SF295 cells after 48 hrs by SRB assay; settings: SF-295, 48 h; method in brief: as §1
[25] = system: SN12C; experiment: Cytotoxicity against human SN12C cells after 48 hrs by SRB assay; method in brief: as §1
[26] = system: K562; experiment: Cytotoxicity against human K562 cells after 48 hrs by SRB assay; settings: K562, 48 h, read-out: LC50 (the source's name); method in brief: as §1
[27] = system: HOP-62; experiment: Cytotoxicity against human HOP62 cells after 48 hrs by SRB assay; settings: HOP-62, 48 h; method in brief: as §1
[28] = system: NCI-H460; experiment: Cytotoxicity against human NCI-H460 cells after 48 hrs by SRB assay; settings: NCI-H460, 48 h; method in brief: as §1
[29] = system: UACC-62; experiment: Cytotoxicity against human UACC62 cells after 48 hrs by SRB assay; settings: UACC-62, 48 h; method in brief: as §1
[30] = system: OVCAR-8; experiment: Cytotoxicity against human OVCAR8 cells after 48 hrs by SRB assay; settings: OVCAR-8, 48 h; method in brief: as §1
[31] = system: RXF 393; experiment: Cytotoxicity against human RXF393 cells after 48 hrs by SRB assay; settings: RXF 393, 48 h; method in brief: as §1
[32] = system: A498; experiment: Cytotoxicity against human A498 cells assessed as growth inhibition at 10 uM after 48 hrs by SRB assay; settings: A498, 48 h, read-out: GI; method in brief: as §2
[33] = Cytotoxicity against human NCI-ADR-RES cells after 48 hrs by SRB assay; method in brief: as §1
[34] = system: HCT-116; experiment: Cytotoxicity against human HCT116 cells after 48 hrs by SRB assay; settings: HCT-116, 48 h; method in brief: as §1
[35] = system: MDA-MB-435; experiment: Cytotoxicity against human MDA-MB-435 cells after 48 hrs by SRB assay; settings: MDA-MB-435, 48 h; method in brief: as §1
[36] = system: TK-10; experiment: Cytotoxicity against human TK10 cells after 48 hrs by SRB assay; settings: TK-10, 48 h; method in brief: as §1
[37] = system: NCI-H23; experiment: Cytotoxicity against human NCI-H23 cells after 48 hrs by SRB assay; settings: NCI-H23, 48 h; method in brief: as §1
[38] = read-out: LC50 (the source's name)

With CN1C(=O)C(=Cc2cn(Cc3ccc(Cl)cc3)c3ccccc23)C(=O)N(C)C1=O the GI50 [1] was 0.04 µM, the LC50 [1] was 0.64 µM and the GI50 [2] was 2.88 µM. For the same molecule, the CC50 [2, 38] was greater than 100 µM, the GI50 [3] was 2.01 µM and the CC50 [3, 38] was greater than 100 µM. For the same molecule, the GI50 [4] was 2.84 µM, the GI50 [5] was 17.3 µM and the CC50 [5, 38] was greater than 100 µM. It also gave a GI50 [6] of 0.06 µM, an LC50 [6] of 0.7 µM and a GI50 [7] of 6.9 µM. For the same molecule, the LC50 [7] was greater than 100 µM, the inhibition of growth at 10 µM [8] was -71% and the GI50 [9] was greater than 100 µM. The LC50 [9] was greater than 100 µM, the GI50 [10] was 12.2 µM and the CC50 [10, 38] was greater than 100 µM. It also gave a GI50 [11] greater than 100 µM, an LC50 [11] greater than 100 µM and an inhibition of growth at 10 µM [12] of -26%. It also gave a GI50 [13] of 1.26 µM, a CC50 [13, 38] greater than 100 µM and a GI50 [14] of 6.08 µM. It also gave an LC50 [14] greater than 100 µM, a GI50 [15] of 70.3 µM and an LC50 (lethal concentration, 50%) [15] greater than 100 µM. The GI50 [16] was 0.16 µM, the CC50 [16, 38] was greater than 100 µM and the inhibition of growth at 10 µM [17] was -82%. The inhibition of growth at 10 µM [18] was -23%, the GI50 [19] was 2.78 µM and the CC50 [19, 38] was 29.5 µM. For the same molecule, the GI50 [20] was greater than 100 µM, the CC50 [20, 38] was greater than 100 µM and the GI50 [21] was 3.53 µM. For the same molecule, the LC50 [21] was greater than 100 µM, the GI50 [22] was 18.3 µM and the LC50 [22] was greater than 100 µM. The GI50 [23] was 12.5 µM, the CC50 [23, 38] was greater than 100 µM and the GI50 [24] was 1.21 µM. For the same molecule, the LC50 [24] was greater than 100 µM, the GI50 [25] was 92.1 µM and the CC50 [25, 38] was greater than 100 µM. For the same molecule, the CC50 [26] was greater than 100 µM, the GI50 [27] was 10.7 µM and the CC50 [27, 38] was greater than 100 µM. For the same molecule, the GI50 [28] was 0.4 µM, the CC50 [28, 38] was greater than 100 µM and the GI50 [29] was 2.06 µM. It also gave an LC50 [29] greater than 100 µM, a GI50 [30] of 21.3 µM and a CC50 [30, 38] greater than 100 µM. For the same molecule, the GI50 [31] was 12.5 µM, the LC50 (lethal concentration, 50%) [31] was greater than 100 µM and the inhibition of growth at 10 µM [32] was -94%. For the same molecule, the GI50 [33] was 16.3 µM, the CC50 [33, 38] was greater than 100 µM and the GI50 [34] was 4.47 µM. It also gave an LC50 [34] greater than 100 µM, a GI50 [35] greater than 100 µM and an LC50 [35] greater than 100 µM. The GI50 [36] was 0.18 µM, the CC50 [36, 38] was 50.4 µM and the GI50 [37] was 10.2 µM. It also gave an LC50 [37] greater than 100 µM.
